Consider five compounds from ChEMBL document CHEMBL1157855, “Synthesis and biological activity of n-butylphthalide derivatives” (Eur J Med Chem, 2010).

Data set [1] relates to Aorta. Nature of the data set: Vasorelaxant activity in rat thoracic aorta assessed as relaxation of resting tension.
For data set [2], the system named is Aorta. Nature of the data set: Vasorelaxant activity in rat thoracic aorta assessed as inhibition of norepinephrine-induced contractions Ca2+-free medium. It counts as functional, tissue-based.
Data set [3] is described as follows: Toxicity in ip dosed mouse. It counts as organism-based. To be noted: in vivo. In short, it runs like this:
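Acute toxicity test in mice with test article given by intraperitoneal injection; read-out was the LD50 (mg/kg).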

Turning to `CCCCC1OC(=O)c2ccc(Br)cc21` (stereo not given), in data set [1], the Activity entry is “Dose-dependent effect”.

Regarding `CCCCC1OC(=O)c2cc(F)ccc21` (stereo not given), in data set [2], the half-inhibitory concentration (IC50) was 132 µM and the inhibition result is “Dose-dependent effect”. In data set [3], this compound returned an LD50 of 593 mg/kg.

Consider `CCCCC1OC(=O)c2ccccc21` (stereo not drawn) [RAC-3-N-BUTYLPHTHALIDE], for which the 50% inhibitory concentration (IC50) in data set [2] turned out to be 130 µM. In addition, the median lethal dose (LD50) in data set [3] was 751 mg/kg.

On to `CCCCC1OC(=O)c2ccc(Cl)cc21` (stereo not given), for which the Activity entry in data set [1] was “Dose-dependent effect”.

`CCCCC1OC(=O)c2cc(Br)ccc21` (stereo not given): in data set [2], the IC50 was found to be 107 µM and the inhibition result was “Dose-dependent effect”. In data set [3], this compound yielded an LD50 above 1000 mg/kg.

What is called IC50 is the concentration needed to halve the response being measured. The LD50 is the dose expected to kill half of the subjects tested.
